Screening data: PubChem, several laboratories
UCH37 DUB inh: blocks the human deubiquitinase UCH37. Q9Y5K5. purified proteasome/UCH37, Ub-AMC cleavage fluorescence. inhibition, % (no concentration beside the values). 330,000 compounds, 0.33% hits;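 active means mean inhibition over replicate wells above about 20%, limit read from the data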;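 further: 0% = compound-free wells with enzyme and 100% = wells lacking proteasome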
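system = Proteasome-associated human UCH37 deubiquitinase | amount = 0.15 nM proteasome as dispensed | medium = pH 7.4 Tris-HCl (50 mM) with ovalbumin, ATP-MgCl2, DTT | incubation = 30 min preincubation with enzyme, 25 min cleavage at room temperature | detection = AMC fluorescence 355/460 nm | read-out basis = percent inhibition | controls = no-proteasome and no-compound wells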
MEKK2mut PB1 HTS: signal of MEK5 binding to mutant human MEKK2 PB1 domain. 290,000 compounds, 0.35% hits. percent response, % at 10 µM. bead flow cytometry, Alexa488-MEK5 binding to MEKK2 mutant. AID 1530; in the data active means percent response above about 24%, passing the limit was not always enough
UBC13 polyUb: human UBC13 polyubiquitination inhibition; UBC13 polyubiquitin chain formation, TR-FRET; inhibition, % at 20 µM; 330,000 compounds, 0.47% hits; in the data active means inhibition above about 45%, passing the limit was not always enough
MEKK3 PB1 HTS: modulators (inhibitors or enhancers) of MEK5 binding to human MEKK3 PB1 domain; bead-based flow cytometry, Alexa488-MEK5 binding to MEKK3; actives lie on both sides; 0 = blocked by unlabeled MEK5, 100 = vehicle; binding response (% of control), % at 10 µM; Q99759; 290,000 compounds, 1.4% hits;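 active means binding response more than 3 SD above or below the average of its plate-row segment, actives on both sides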;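 further: Alexa488 bead fluorescence after subtracting the streptavidin-only scavenger bead signal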
Target sequence (Q99759 whole entry, looked up, the tested form may be a part): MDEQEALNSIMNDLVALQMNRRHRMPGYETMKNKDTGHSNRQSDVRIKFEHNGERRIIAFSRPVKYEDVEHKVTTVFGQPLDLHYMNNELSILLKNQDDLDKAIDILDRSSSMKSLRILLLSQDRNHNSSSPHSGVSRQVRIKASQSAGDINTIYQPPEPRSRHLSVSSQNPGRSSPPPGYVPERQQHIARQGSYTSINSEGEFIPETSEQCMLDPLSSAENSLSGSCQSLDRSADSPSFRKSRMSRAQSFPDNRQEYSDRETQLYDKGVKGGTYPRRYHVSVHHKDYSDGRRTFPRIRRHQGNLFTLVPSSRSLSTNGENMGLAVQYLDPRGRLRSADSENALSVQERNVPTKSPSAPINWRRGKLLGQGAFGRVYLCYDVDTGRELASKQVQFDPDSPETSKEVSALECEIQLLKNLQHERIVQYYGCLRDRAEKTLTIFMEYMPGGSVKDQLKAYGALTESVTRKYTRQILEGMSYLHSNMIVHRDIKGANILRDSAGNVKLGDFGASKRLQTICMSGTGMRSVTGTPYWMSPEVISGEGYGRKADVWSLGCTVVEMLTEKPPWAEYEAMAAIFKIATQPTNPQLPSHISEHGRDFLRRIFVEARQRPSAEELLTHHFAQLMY
MEKK2wt PB1 HTS: raises or lowers MEK5 binding to wildtype human MEKK2 PB1 domain; AID 1531; bead flow cytometry, Alexa488-MEK5 binding to MEKK2 WT; actives lie on both sides; binding response (% of control), % at 10 µM; 290,000 compounds, 1.1% hits; in the data active means binding response below about 67% or above about 130%
Apaf1 inhib: blocks human Apaf-1 apoptosome activity | O14727 | reconstituted apoptosome caspase-3 activity, DEVD-Rh110 fluorescence | inhibition, % at 20 µM | 330,000 compounds, 0.71% hits | AID 489030; active means inhibition of at least 40% at 20 µM;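 further: plate controls were DMSO wells for no effect and DEVD-CHO caspase inhibitor wells for full effect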
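detection = Rh110 fluorescence intensity | test system = biochemical Apaf-1 apoptosome reconstitution | also added = cytochrome c and DEVD-Rh110 substrate | schedule = 30 min plus 50 min, RT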
MEKK2wt confirm: raises or lowers MEK5 binding to wildtype human MEKK2, retest. shares compounds with MEKK3 PB1 HTS. bead flow cytometry, Alexa488-MEK5 binding to MEKK2 WT; actives lie on both sides. binding response (% of control), % at 10 µM. 5,900 compounds, 2.4% hits; in the data active means binding response below about 16% or above about 210%; inactive means in between
MEKK2mut confirm: signal of MEK5 binding to mutant human MEKK2, retest; shares compounds with MEKK3 PB1 HTS; percent response, % at 10 µM; 5,900 compounds, 2% hits; bead flow cytometry, Alexa488-MEK5 binding to MEKK2 mutant; in the data active means percent response mostly above about 71%, no sharp cut-off; inactive means mostly below about 38%;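 further: higher means compound restores mutant binding toward wildtype level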
MEKK3-MEK5 inh: MEKK3-MEK5 PB1 inhibition, single concentration confirmation; shares compounds with MEKK3 PB1 HTS; bead flow cytometry, Alexa488-MEK5 binding to MEKK3; stronger effect = lower value; binding response (% of control), % at 10 µM; 5,900 compounds, 1.8% hits; AID 1894;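 active means binding response below 72% of control, or above a set upper limit, though filed actives all read lower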;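 further: 100% = DMSO only wells and 0% = binding blocked by excess unlabeled MEK5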
An asterisk follows results filed as active; x = not tested or not shown; [ ] = another dose, or the depositor's remark. Shown are actives, neighbours in structure and some others; about 3% of the full set was active somewhere.

SMILES	UCH37 DUB inh	MEKK2mut PB1 HTS	UBC13 polyUb	MEKK3 PB1 HTS	MEKK2wt PB1 HTS	Apaf1 inhib	MEKK2wt confirm	MEKK2mut confirm	MEKK3-MEK5 inh
COc1cc(C(=O)NCc2ccc(-c3nc4ccccc4s3)cc2)cc(OC)c1OC	x	0	12	136*	107	0	105	2	99
CCOc1ccc(OCc2cccc(C(=O)Nc3ccc(CN4CCCCC4)cc3)c2)cc1	2	6	30	113	161*	10	138	43	107
CC(=O)Nc1ccc(C(=O)OCC(=O)/C(C#N)=C(\C)N)cc1	0	-2	-12	105	104	-2	x	x	x
COc1cc(OC)c2c(-c3ccccc3)cc(=O)oc2c1C(CCN1CCCCC1)c1ccc2c(c1)OCO2 (centres undefined)	-2	28*	25	94	177*	37	147	47	104
CC(/C=N/Nc1nc(C)cc(=O)[nH]1)=C\c1ccccc1	x	-2	-9	112	107	2	x	x	x
COc1cccc(C(=O)N2CCOCC2)c1	1	5	-3	105	103	-7	x	x	x
CC(=O)Nc1ccc(S(=O)(=O)NCC(=O)OCC(=O)NC(=O)c2cccn2C)cc1	3	10	3	106	104	-33	x	x	x
COc1ccc([N+](=O)[O-])cc1NCc1ccccc1	4	0	-12	126	101	21	x	x	x
O=C(NN=Cc1ccc(N2CCOCC2)o1)c1cccc([N+](=O)[O-])c1	11	x	x	x	x	x	x	x	x
CS(=O)(=O)N1CCN(c2ccc([N+](=O)[O-])cc2C(F)(F)F)CC1	9	4	-9	92	98	-9	x	x	x
CC1=C(C(=O)Nc2ccccc2)C(c2ccc(C)o2)n2c(s/c(=C/c3ccccc3)c2=O)=N1 (centres undefined)	x	-11	-21	82*[inhibitor]	86	11	96	-4	99
Cc1ccccc1OCc1n[nH]c(=S)n1-c1cccc(Cl)c1	4	24*	-9	112	111	9	103	-2	102
COc1ccccc1CN1CCCC(CN(CCN(C)C)C(=O)C2CCCC2)C1 (centres undefined)	1	34*	6	111	135*	-1	112	10	101
Cc1cc(Cl)ccc1NC(=S)N(CCCN1CCOCC1)Cc1cccs1	-1	0	4	128*	106	7	108	3	105
CCCC(=O)NC(=S)Nc1cccc(-c2nc3ncccc3o2)c1	5	1	1	102	98	6	x	x	x
CN1CCN(S(=O)(=O)c2cccc(C(=O)Nc3nc(-c4ccccc4)cs3)c2)CC1	3	x	17	x	x	-10	x	x	x
COc1ccc(Cc2nnc(Nc3ccc(Cl)cc3)[nH]c2=O)cc1	4	-1	9	102	95	-12	x	x	x
COc1cccc(NC(=O)CSc2ncc(S(=O)(=O)c3ccccc3)c(=O)[nH]2)c1	5	29	-6	134*	118	-1	101	2	107
CCc1ccc(OCC(=O)Oc2ccc([N+](=O)[O-])cc2)cc1	5	-15	-12	39*[inhibitor]	50*[inhibitor]	4	110	12	105
O=C(NCCN1CCN(Cc2ccccc2)CC1)Nc1cc(Cl)cc(Cl)c1	6	34	11	106	139*	16	144	31	108
Nc1nc(Nc2ccc(Cl)cc2)n[nH]1	2	2	-3	103	104	-5	x	x	x
Cc1ccc(C(O)(C(=O)NNc2ccc3ccccc3n2)c2ccc(C)cc2)cc1	-6	7	4	99	86	6	x	x	x
COC(=O)c1cc(OC)cc(O)c1C(=O)c1c(O)cc(C)cc1O	4	4	-9	104	106	-8	x	x	x
CC1CN(c2ccc([N+](=O)[O-])c(NCCOc3ccccc3)c2)CC(C)N1 (centres undefined)	9	18	-23	109	170*	22	140	22	107
CC1CC(C)CN(CCCNS(=O)(=O)c2ccc3c(c2)oc(=O)n3C)C1 (centres undefined)	-1	1	5	102	103	3	x	x	x
SMILES	UCH37 DUB inh	MEKK2mut PB1 HTS	UBC13 polyUb	MEKK3 PB1 HTS	MEKK2wt PB1 HTS	Apaf1 inhib	MEKK2wt confirm	MEKK2mut confirm	MEKK3-MEK5 inh
CCN(CC)c1ccc(/C=N/OCC(=O)Nc2cccc(C)c2)cc1	x	52	6	104	61*[inhibitor]	21	95	-8	99
O=C(O)c1[nH]c2ccccc2c1CC(=O)N1CCN(c2ccccc2)CC1	4	3	-3	132*	112	2	103	4	104
C=CCNC(=O)c1c(CS(=O)(=O)c2ccccc2)noc1C(=O)NCc1ccccc1	-2	x	0	x	x	-6	x	x	x
CC(C)CNC(=O)COC(=O)CNC(=O)c1cc(Cl)cc([N+](=O)[O-])c1	3	0	-3	149*	105	-1	104	9	109
Cc1noc(C)c1COc1ccc(C(=O)OC(C)C(=O)Nc2ccc(S(=O)(=O)N3CCOCC3)cc2)cc1 (centres undefined)	-1	2	3	152*	105	12	99	-2	104
CCCCN(C(=O)c1cccc(S(=O)(=O)N2CCN(Cc3ccccc3)CC2)c1)c1ccccc1	0	9	-7	108	113	29	x	x	x
CC(=O)OC(C(=O)NC1CCCCC1)c1ccncc1 (centres undefined)	1	-15	-2	75*[inhibitor]	83	-9	98	-5	101
C(=C\c1ccccc1)/C=N/Nc1nncc(-c2ccccc2)n1	x	0	-28	131*	109	-3	100	-1	100
CCOc1ccccc1CNC(=O)C1CCN(c2nc3ccccc3o2)CC1	5	x	17	x	x	-11	x	x	x
O=S1(=O)N=C(N2CCc3ccccc3C2)c2ccccc21	-3	1	7	98	102	5	x	x	x
